Experimental data published in ChEMBL document CHEMBL1128727, “Characterization of a class of peptide boronates with neutral P1 side chains as highly selective inhibitors of thrombin” (J Med Chem, 1995).

Legend:
Prothrombin [1] = molecular target: T1, Prothrombin (Homo sapiens, UniProt P00734); assay: Binding affinity against gamma thrombin
Method in brief: (§1)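 Human α-thrombin or human γ-thrombin was assayed with S-2238 (H-D-Phe-Pip-Arg-pNA), with velocity measured over 2 min at 25 °C. A 2 h preincubation screened for slow binding. For competitive inhibitors, Ki came from Lineweaver–Burk plots at five substrate concentrations over 10-fold around Km; slow binders were fitted to the slow-binding rate equations. At least five points were run in duplicate.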

[2] = molecular target: Plasma kallikrein (Homo sapiens) (UniProt P03952); assay: Binding affinity against plasma kallikrein
Plasma kallikrein (Homo sapiens), sequence (P03952 whole entry, looked up): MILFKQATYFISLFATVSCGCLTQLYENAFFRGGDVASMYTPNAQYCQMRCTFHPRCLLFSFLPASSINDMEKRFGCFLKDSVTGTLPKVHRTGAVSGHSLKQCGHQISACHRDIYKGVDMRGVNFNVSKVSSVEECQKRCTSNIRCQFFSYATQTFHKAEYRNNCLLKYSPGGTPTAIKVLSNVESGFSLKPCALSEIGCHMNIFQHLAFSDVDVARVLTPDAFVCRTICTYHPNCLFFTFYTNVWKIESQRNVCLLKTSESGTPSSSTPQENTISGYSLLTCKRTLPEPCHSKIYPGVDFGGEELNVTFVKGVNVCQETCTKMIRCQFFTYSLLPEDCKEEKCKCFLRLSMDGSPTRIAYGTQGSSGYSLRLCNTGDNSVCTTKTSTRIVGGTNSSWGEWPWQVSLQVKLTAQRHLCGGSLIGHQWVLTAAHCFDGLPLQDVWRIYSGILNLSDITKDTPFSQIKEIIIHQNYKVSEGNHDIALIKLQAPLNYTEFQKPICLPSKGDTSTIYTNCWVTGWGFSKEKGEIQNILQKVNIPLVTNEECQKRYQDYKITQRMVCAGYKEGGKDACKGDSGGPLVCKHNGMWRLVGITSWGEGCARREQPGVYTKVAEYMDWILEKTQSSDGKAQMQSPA

Serine protease 1 = molecular target: T2, Serine protease 1 (Bos taurus, UniProt P00760); assay: Binding affinity against Trypsin
T2 sequence (P00760 whole entry): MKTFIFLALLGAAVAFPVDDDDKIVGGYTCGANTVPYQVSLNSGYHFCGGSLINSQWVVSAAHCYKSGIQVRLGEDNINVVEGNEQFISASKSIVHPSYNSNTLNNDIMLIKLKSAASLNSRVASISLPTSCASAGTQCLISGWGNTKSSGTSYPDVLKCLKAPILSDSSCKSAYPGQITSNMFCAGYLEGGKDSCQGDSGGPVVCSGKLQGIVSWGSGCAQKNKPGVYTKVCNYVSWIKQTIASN
Method in brief: (§2)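 Enzymes: bovine pancreatic α-chymotrypsin with S-2586 (MeO-Suc-Arg-Pro-Tyr-pNA), human plasma kallikrein with S-2288, porcine pancreatic elastase with Suc-Ala-Ala-Ala-pNA, and bovine pancreatic trypsin. Initial velocity was read at 25 °C over 2 min. A 2 h preincubation was used to screen for slow binding. For competitive inhibitors, Ki came from Lineweaver–Burk plots at five substrate concentrations spanning 10-fold around Km, using at least five points in duplicate.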

Coagulation factor X = Coagulation factor X (Homo sapiens, UniProt P00742); assay: Binding affinity against Coagulation factor X
Coagulation factor X, sequence (P00742 41-179 limits assumed): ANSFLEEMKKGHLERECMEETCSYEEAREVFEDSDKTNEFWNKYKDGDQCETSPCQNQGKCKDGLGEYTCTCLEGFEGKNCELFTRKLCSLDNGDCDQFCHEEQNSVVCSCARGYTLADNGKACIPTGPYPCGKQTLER
Coagulation factor X, sequence (P00742 235-488 limits assumed): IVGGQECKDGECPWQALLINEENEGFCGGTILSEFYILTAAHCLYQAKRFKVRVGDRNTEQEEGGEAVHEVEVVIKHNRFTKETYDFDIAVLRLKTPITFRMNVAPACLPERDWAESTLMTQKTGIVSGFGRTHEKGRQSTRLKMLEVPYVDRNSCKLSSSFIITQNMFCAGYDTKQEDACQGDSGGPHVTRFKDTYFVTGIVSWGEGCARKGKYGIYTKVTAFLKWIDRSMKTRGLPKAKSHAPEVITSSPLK
Method in brief: (§3)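 Chromogenic pNA assays used human plasma factor Xa with S-2222, human plasmin with S-2251, human kidney urokinase with S-2444, and human plasma activated protein C with S-2366. Rates were read over 2 min at 25 °C. A 2 h enzyme–inhibitor preincubation tested for slow binding. For non-slow binders, Ki came from Lineweaver–Burk plots at five substrate levels over a 10-fold range around Km, using at least five points in duplicate.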

[3] = Concentration of inhibitor required to produce a 2-fold prolongation in activated partial Thromboplastin time (APTT) in human plasma; type: functional
Method in brief: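 Pooled citrated normal human plasma, APTT reagent and inhibitor were incubated for 5 min at 37 °C. Clotting was started with CaCl2 from a 25 mM aqueous solution and timed on a coagulometer. The inhibitor concentration that doubled the APTT was determined in duplicate.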

[4] = molecular target: Urokinase-type plasminogen activator (Homo sapiens, UniProt P00749); assay: Binding affinity against Urokinase plasminogen activator; method in brief: as §3
[5] = Binding affinity against protein Ca; method in brief: as §3
Chymotrypsinogen A = Chymotrypsinogen A (Bos taurus, UniProt P00766); assay: Binding affinity against Chymotrypsin; method in brief: as §2
Prothrombin [6] = molecular target: T1, Prothrombin; assay: Binding affinity against thrombin; method in brief: as §1
Prothrombin [7] = molecular target: T1, Prothrombin; assay: Binding affinity against alpha thrombin; method in brief: as §1
Plasminogen [8] = molecular target: T3, Plasminogen (Homo sapiens, UniProt P00747); assay: Binding affinity against plasmin; method in brief: as §3
T3 sequence (P00747 97-580 limits assumed): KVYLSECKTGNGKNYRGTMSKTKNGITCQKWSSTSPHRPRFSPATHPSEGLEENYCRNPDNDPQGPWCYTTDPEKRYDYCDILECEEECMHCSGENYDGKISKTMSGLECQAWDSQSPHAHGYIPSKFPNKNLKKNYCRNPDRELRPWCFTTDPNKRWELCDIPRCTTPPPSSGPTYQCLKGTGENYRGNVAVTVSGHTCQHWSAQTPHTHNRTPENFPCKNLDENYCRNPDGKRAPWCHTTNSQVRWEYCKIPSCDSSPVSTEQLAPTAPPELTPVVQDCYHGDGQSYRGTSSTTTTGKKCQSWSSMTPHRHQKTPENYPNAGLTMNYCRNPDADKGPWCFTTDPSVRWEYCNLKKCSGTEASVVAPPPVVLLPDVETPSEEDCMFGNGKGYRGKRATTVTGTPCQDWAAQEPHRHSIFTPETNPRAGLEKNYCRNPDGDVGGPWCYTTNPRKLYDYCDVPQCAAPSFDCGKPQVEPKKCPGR
T3 sequence (P00747 581-810 limits assumed): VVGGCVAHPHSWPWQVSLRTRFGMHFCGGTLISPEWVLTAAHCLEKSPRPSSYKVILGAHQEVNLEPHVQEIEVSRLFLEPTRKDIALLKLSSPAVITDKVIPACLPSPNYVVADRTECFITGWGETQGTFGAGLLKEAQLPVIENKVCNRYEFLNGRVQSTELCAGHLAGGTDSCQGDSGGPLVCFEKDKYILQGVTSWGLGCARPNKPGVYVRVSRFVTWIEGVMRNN

Prothrombin [9] = molecular target: T1, Prothrombin; assay: Concentration of inhibitor required to produce a 2-fold prolongation in Thrombin time (TT)
Method in brief: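 Pooled citrated normal human plasma was incubated with inhibitor for 1 min at 37 °C; the inhibitor was serially diluted in buffer from a DMSO stock. Human α-thrombin was then added from a 5 units/mL solution in 50 mM sodium phosphate, 0.1% PEG, pH 7.4. Clotting was timed on a coagulometer, and the concentration that doubled the thrombin time was determined in duplicate.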

Plasminogen [10] = molecular target: T3, Plasminogen; assay: Binding affinity against Plasmin; method in brief: as §3

What does the source list for `CCC(C)(C)C(NC(=O)[C@@H]1CCCN1C(=O)[C@H](Cc1ccccc1)NC(=O)OCc1ccccc1)B1O[C@@H]2CC3CC(C3(C)C)[C@]2(C)O1` (some centres not stated)?
Ki (Prothrombin [1]): 0.024 µM; Ki [2]: 9.5 µM; Ki (Serine protease 1): 0.27 µM; Ki (Coagulation factor X): 2.6 µM; APTT [3]: 4 µM; Ki [4]: 15 µM; Ki [5]: 4.2 µM; Ki (Chymotrypsinogen A): 0.152 µM; Ki (Prothrombin [6]): 0.007 µM; Ki (Prothrombin [7]): 0.007 µM; Ki (Plasminogen [8]): 5.5 µM; TT (Prothrombin [9]): 1.1 µM

For `CC1(C)C2CC1[C@]1(C)OB(C(CCCBr)NC(=O)[C@@H]3CCCN3C(=O)[C@H](Cc3ccccc3)NC(=O)OCc3ccccc3)O[C@@H]1C2` (stereo in doubt; 14), which Ki (Prothrombin [6]) is on record?
The Ki was 0.13 µM.

Which results are given for `CCCCCCCCC(NC(=O)[C@@H]1CCCN1C(=O)[C@H](Cc1ccccc1)NC(=O)OCc1ccccc1)B1O[C@@H]2CC3CC(C3(C)C)[C@]2(C)O1` (some centres not stated)?
APTT [3]: >50 µM; Ki (Prothrombin [6]): 0.043 µM; TT (Prothrombin [9]): 3.9 µM

Which Ki (Prothrombin [6]) does the source give for `CC(C)C(NC(=O)[C@@H]1CCCN1C(=O)[C@@H](NC(=O)OCc1ccccc1)C(c1ccccc1)c1ccccc1)B1O[C@@H]2CC3CC(C3(C)C)[C@]2(C)O1` (some centres not stated) here?
The Ki was 0.019 µM.

Which Ki (Prothrombin [6]) does the source give for `CC1(C)C2CC1[C@]1(C)OB(C(CCCBr)NC(=O)[C@@H]3CCCN3C(=O)[C@H](Cc3ccccc3)NC(=O)OCc3ccccc3)O[C@@H]1C2` (stereo in doubt; 12) here?
The Ki was 0.007 µM.

What does the source list for `CCC(C)(C)C(NC(=O)[C@@H]1CCCN1C(=O)[C@@H](NC(=O)OCc1ccccc1)C(c1ccccc1)c1ccccc1)B1O[C@@H]2CC3CC(C3(C)C)[C@]2(C)O1` (some centres not stated)?
Ki (Prothrombin [1]): 0.034 µM; Ki [2]: > 63 µM; Ki (Serine protease 1): 0.56 µM; APTT [3]: 50 µM; Ki [4]: > 63 µM; Ki [5]: > 63 µM; Ki (Chymotrypsinogen A): 2.89 µM; Ki (Prothrombin [6]): 0.082 µM; Ki (Plasminogen [10]): 17 µM; Ki (Prothrombin [7]): 0.028 µM; Ki (Plasminogen [8]): 17 µM; TT (Prothrombin [9]): 21 µM

For `COCCCC(NC(=O)[C@@H]1CCCN1C(=O)[C@@H](NC(=O)OCc1ccccc1)C(c1ccccc1)c1ccccc1)B1O[C@@H]2CC3CC(C3(C)C)[C@]2(C)O1` (some centres not stated), which Ki (Prothrombin [1]) is on record?
The Ki was 0.004 µM.

And the Ki [2]?
The Ki was 34 µM.

What about the Ki (Serine protease 1) of the same compound?
Its Ki is 0.054 µM.

And the Ki (Coagulation factor X)?
The Ki was 7.2 µM.

What about the APTT [3] of the same compound?
The APTT was 20 µM.

What about the Ki [4] of the same compound?
The Ki was 33 µM.

What about the Ki [5] of the same compound?
Its Ki is 2.4 µM.

And the Ki (Chymotrypsinogen A)?
Its Ki is 2.96 µM.

And the Ki (Prothrombin [6])?
The Ki was 0.003 µM.

And the Ki (Prothrombin [7])?
Its Ki is 0.002 µM.

And the Ki (Plasminogen [8])?
The Ki was 12 µM.

And the TT (Prothrombin [9])?
Its TT is 0.63 µM.

With `CC1(C)C2CC1[C@]1(C)OB(C(Cc3ccccc3)NC(=O)[C@@H]3CCCN3C(=O)[C@@H](NC(=O)OCc3ccccc3)C(c3ccccc3)c3ccccc3)O[C@@H]1C2` (some centres not stated) as the compound, how does the Ki (Prothrombin [1]) read?
The Ki was 0.059 µM.

And the Ki [2]?
The Ki was 9.5 µM.

What about the Ki (Serine protease 1) of the same compound?
The Ki was 0.44 µM.

And the Ki (Coagulation factor X)?
The Ki was 4.3 µM.

And the APTT [3]?
Its APTT is >50 µM.

What about the Ki [4] of the same compound?
The Ki was > 48 µM.

What about the Ki [5] of the same compound?
The Ki was > 4.8 µM.

What about the Ki (Chymotrypsinogen A) of the same compound?
The Ki was 0.021 µM.

And the Ki (Prothrombin [6])?
Its Ki is 0.13 µM.

And the Ki (Prothrombin [7])?
The Ki was 0.13 µM.

What about the Ki (Plasminogen [8]) of the same compound?
Its Ki is 3 µM.

And the TT (Prothrombin [9])?
Its TT is 5.2 µM.

With `COCCCC(NC(=O)[C@@H]1CCCN1C(=O)[C@H](Cc1ccccc1)NC(=O)OCc1ccccc1)B1O[C@@H]2CC3CC(C3(C)C)[C@]2(C)O1` (some centres not stated) as the compound, how does the Ki (Prothrombin [6]) read?
Its Ki is 11 µM.

For `COCCC[C@@H](NC(=O)[C@@H]1CCCN1C(=O)[C@@H](Cc1ccccc1)NC(=O)OCc1ccccc1)B1O[C@@H]2CC3CC(C3(C)C)[C@]2(C)O1` (stereo in doubt; 9a), which TT (Prothrombin [9]) is on record?
The TT was 2.8 µM.

With `COCCC[C@@H](NC(=O)[C@@H]1CCCN1C(=O)[C@@H](Cc1ccccc1)NC(=O)OCc1ccccc1)B1O[C@@H]2CC3CC(C3(C)C)[C@]2(C)O1` (stereo in doubt; 10) as the compound, how does the Ki (Prothrombin [6]) read?
Its Ki is 0.007 µM.

With `Cc1ccc(CCC(NC(=O)[C@@H]2CCCN2C(=O)[C@H](Cc2ccccc2)NC(=O)OCc2ccccc2)B2O[C@@H]3CC4CC(C4(C)C)[C@]3(C)O2)cc1` (some centres not stated) as the compound, how does the Ki (Prothrombin [6]) read?
The Ki was 0.02 µM.

With `CC1(C)C2CC1[C@]1(C)OB(C(CCC3OCCO3)NC(=O)[C@@H]3CCCN3C(=O)[C@H](Cc3ccccc3)NC(=O)OCc3ccccc3)O[C@@H]1C2` (some centres not stated) as the compound, how does the APTT [3] read?
Its APTT is 18 µM.

What about the Ki (Prothrombin [6]) of the same compound?
The Ki was 0.025 µM.

And the TT (Prothrombin [9])?
The TT was 3.4 µM.

Which Ki (Prothrombin [6]) does the source give for `CC1(C)C2CC1[C@]1(C)OB(C(CCCl)NC(=O)[C@@H]3CCCN3C(=O)[C@H](Cc3ccccc3)NC(=O)OCc3ccccc3)O[C@@H]1C2` (some centres not stated) here?
Its Ki is 0.029 µM.
